Laboratory results as given in ChEMBL document CHEMBL1649137, “Genetic analysis of factors affecting susceptibility of Bacillus subtilis to daptomycin” (2009).
≈ marks a conversion by molar mass, not a printed value.

Key:
Bacillus subtilis [1] = assay: Antibacterial activity against sigMWX and liaIH gene-deficient Bacillus subtilis CU1065 mutant by liquid growth inhibition assay; assay type: functional
Procedure, shortened: (§1)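 Daptomycin MIC by liquid growth inhibition. Overnight cultures diluted 1:100, grown to mid-log, rediluted to 5 × 10^5 CFU/ml in Mueller-Hinton broth with 50 mg/liter Ca2+. At least 10 concentrations near the predicted MIC, plus a no-drug control, added at start; 200 μl. OD600 read every 20 min for 24 h at 37°C with shaking. Inhibition: 24 h OD600 <0.05. MIC is the mode of at least triplicates.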

Bacillus subtilis [2] = assay: Antibacterial activity against des and pspA gene-deficient Bacillus subtilis W168 mutant by liquid growth inhibition assay
Bacillus subtilis [3] = assay: Decrease in ydgK gene expression in Bacillus subtilis W168 by microarray analysis; assay type: functional
Procedure, shortened: (§2)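 W168 grown in Ca2+-supplemented Mueller-Hinton broth at 37°C to OD600 0.4, split, and one half exposed to 1 μg/ml daptomycin for 20 min. Total RNA from three biological replicates; cDNA labeled with Alexa Fluor 555/647 and co-hybridized at 42°C for 16–18 h. Genes with summed intensity <20 or SD > mean were dropped. Fold change is treated/untreated signal, from ≥6 spot measurements.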

Bacillus subtilis [4] = assay: Antibacterial activity against liaIH and pspA gene-deficient Bacillus subtilis CU1065 mutant by liquid growth inhibition assay; assay type: functional; procedure, shortened: as §1
Bacillus subtilis [5] = assay: Antibacterial activity against liaH and pspA gene-deficient Bacillus subtilis CU1065 mutant by liquid growth inhibition assay; assay type: functional; procedure, shortened: as §1
Bacillus subtilis [6] = assay: Induction of liaR gene expression in Bacillus subtilis W168 by microarray analysis; assay type: functional; procedure, shortened: as §2
Bacillus subtilis [7] = assay: Induction of ywrE gene expression in Bacillus subtilis W168 by microarray analysis; assay type: functional
Procedure, shortened: (§3)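 W168 cultures in Mueller-Hinton broth with 50 mg/liter Ca2+, 37°C with shaking, grown to mid-log phase (OD600 0.4) from a 1:1,000 overnight dilution. Split: one half given 1 μg/ml daptomycin for 20 min, the other left untreated. Total RNA from three biological replicates; cDNA labeled with Alexa Fluor 555 or 647 and hybridized 16 to 18 h at 42°C. Induction = treated/untreated signal intensity, duplicate spots on three arrays.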

Bacillus subtilis [8] = assay: Induction of liaH gene expression in Bacillus subtilis W168 by microarray analysis; assay type: functional; procedure, shortened: as §2
Bacillus subtilis [9] = assay: Induction of ypbG gene expression in Bacillus subtilis W168 by microarray analysis; assay type: functional; procedure, shortened: as §2
Bacillus subtilis [10] = assay: Antibacterial activity against pspA gene-deficient Bacillus subtilis CU1065 mutant by liquid growth inhibition assay; assay type: functional; procedure, shortened: as §1
Bacillus subtilis [11] = assay: Antibacterial activity against liaIHGFSR gene-deficient Bacillus subtilis W168 mutant by liquid growth inhibition assay; assay type: functional; procedure, shortened: as §1
Bacillus subtilis [12] = assay: Induction of liaG gene expression in Bacillus subtilis W168 by microarray analysis; assay type: functional; procedure, shortened: as §2
Bacillus subtilis [13] = assay: Induction of ydjP gene expression in Bacillus subtilis W168 by microarray analysis; assay type: functional; procedure, shortened: as §2
Bacillus subtilis [14] = assay: Induction of liaS gene expression in Bacillus subtilis W168 by microarray analysis; assay type: functional; procedure, shortened: as §2
Bacillus subtilis [15] = assay: Induction of yqjL gene expression in Bacillus subtilis W168 by microarray analysis; assay type: functional; procedure, shortened: as §2
Bacillus subtilis [16] = assay: Induction of yuaG gene expression in Bacillus subtilis W168 by microarray analysis; assay type: functional; procedure, shortened: as §2
Bacillus subtilis [17] = assay: Induction of maf gene expression in Bacillus subtilis W168 by microarray analysis; assay type: functional; procedure, shortened: as §2
Bacillus subtilis [18] = assay: Antibacterial activity against Bacillus subtilis CU1065 harboring IPTG-induced pgsA by liquid growth inhibition assay; assay type: functional; procedure, shortened: as §1
Bacillus subtilis [19] = assay: Decrease in yvcB gene expression in Bacillus subtilis W168 by microarray analysis; assay type: functional; procedure, shortened: as §2
Bacillus subtilis [20] = assay: Decrease in yvzC gene expression in Bacillus subtilis W168 by microarray analysis; assay type: functional; procedure, shortened: as §2
Bacillus subtilis [21] = assay: Decrease in fabHA gene expression in Bacillus subtilis W168 by microarray analysis; assay type: functional; procedure, shortened: as §2
Bacillus subtilis [22] = assay: Decrease in ywdD gene expression in Bacillus subtilis W168 by microarray analysis; assay type: functional; procedure, shortened: as §2
Bacillus subtilis [23] = assay: Induction of yhcY gene expression in Bacillus subtilis W168 by microarray analysis; assay type: functional; procedure, shortened: as §2
Bacillus subtilis [24] = assay: Antibacterial activity against sigX gene-deficient Bacillus subtilis CU1065 mutant by liquid growth inhibition assay; assay type: functional; procedure, shortened: as §1
Bacillus subtilis [25] = assay: Antibacterial activity against Bacillus subtilis W168 mutant by liquid growth inhibition assay; assay type: functional; procedure, shortened: as §1
Bacillus subtilis [26] = assay: Decrease in degR gene expression in Bacillus subtilis W168 by microarray analysis; assay type: functional; procedure, shortened: as §2
Bacillus subtilis [27] = assay: Decrease in yvpB gene expression in Bacillus subtilis W168 by microarray analysis; assay type: functional; procedure, shortened: as §2
Bacillus subtilis [28] = assay: Induction of liaI gene expression in Bacillus subtilis W168 by microarray analysis; assay type: functional; procedure, shortened: as §2
Bacillus subtilis [29] = assay: Antibacterial activity against liaF gene-deficient Bacillus subtilis W168 mutant by liquid growth inhibition assay; assay type: functional; procedure, shortened: as §1
Bacillus subtilis [30] = assay: Decrease in rpsT gene expression in Bacillus subtilis W168 by microarray analysis; assay type: functional; procedure, shortened: as §2
Bacillus subtilis [31] = assay: Induction of sigM gene expression in Bacillus subtilis W168 by microarray analysis; assay type: functional; procedure, shortened: as §2
Bacillus subtilis [32] = assay: Antibacterial activity against sigMWX gene-deficient Bacillus subtilis CU1065 triple mutant by liquid growth inhibition assay; assay type: functional; procedure, shortened: as §1
Bacillus subtilis [33] = assay: Decrease in yvzA gene expression in Bacillus subtilis W168 by microarray analysis; assay type: functional; procedure, shortened: as §2
Bacillus subtilis [34] = assay: Decrease in yitI gene expression in Bacillus subtilis W168 by microarray analysis; assay type: functional; procedure, shortened: as §2
Bacillus subtilis [35] = assay: Antibacterial activity against Bacillus subtilis W168 mutant with alteration in membrane composition at 25 degC by liquid growth inhibition assay; assay type: functional
Procedure, shortened: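 Mid-log cells diluted to 5 × 10^5 CFU/ml in Mueller-Hinton broth with 50 mg/liter Ca2+. At least 10 concentrations near the predicted MIC, plus an untreated control, present from the start. Growth followed by OD600. Inhibition: final 24 h OD600 <0.05. MIC is the mode of at least triplicates.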

Bacillus subtilis [36] = assay: Antibacterial activity against ugtP gene-deficient Bacillus subtilis CU1065 mutant by liquid growth inhibition assay; assay type: functional; procedure, shortened: as §1
Bacillus subtilis [37] = assay: Antibacterial activity against wild-type Bacillus subtilis; assay type: functional; procedure, shortened: as §1
Bacillus subtilis [38] = assay: Antibacterial activity against psd and mprF gene-deficient Bacillus subtilis CU1065 mutant by liquid growth inhibition assay; assay type: functional; procedure, shortened: as §1
Bacillus subtilis [39] = assay: Induction of ywaC gene expression in Bacillus subtilis W168 by microarray analysis; assay type: functional; procedure, shortened: as §3
Bacillus subtilis [40] = assay: Induction of yebC gene expression in Bacillus subtilis W168 by microarray analysis; assay type: functional; procedure, shortened: as §2
Bacillus subtilis [41] = assay: Induction of yvrI gene expression in Bacillus subtilis W168 by microarray analysis; assay type: functional; procedure, shortened: as §3
Bacillus subtilis [42] = assay: Induction of yxjI gene expression in Bacillus subtilis W168 by microarray analysis; assay type: functional; procedure, shortened: as §3
Bacillus subtilis [43] = assay: Decrease in yvkN gene expression in Bacillus subtilis W168 by microarray analysis; assay type: functional; procedure, shortened: as §2
Bacillus subtilis [44] = assay: Antibacterial activity against liaH gene-deficient Bacillus subtilis CU1065 mutant by liquid growth inhibition assay
Bacillus subtilis [45] = assay: Induction of yhdL gene expression in Bacillus subtilis W168 by microarray analysis; assay type: functional; procedure, shortened: as §2
Bacillus subtilis [46] = assay: Antibacterial activity against sigWM gene-deficient Bacillus subtilis CU1065 double mutant by liquid growth inhibition assay; assay type: functional; procedure, shortened: as §1
Bacillus subtilis [47] = assay: Induction of liaF gene expression in Bacillus subtilis W168 by microarray analysis; assay type: functional; procedure, shortened: as §2
Bacillus subtilis [48] = assay: Antibacterial activity against liar gene-deficient Bacillus subtilis W168 mutant by liquid growth inhibition assay; assay type: functional; procedure, shortened: as §1
Bacillus subtilis [49] = assay: Antibacterial activity against des gene-deficient Bacillus subtilis W168 mutant by liquid growth inhibition assay; assay type: functional; procedure, shortened: as §1
Bacillus subtilis [50] = assay: Antibacterial activity against liaH and sigW gene-deficient Bacillus subtilis CU1065 mutant by liquid growth inhibition assay; assay type: functional; procedure, shortened: as §1

CCCCCCCCCC(=O)N[C@@H](Cc1c[nH]c2ccccc12)C(=O)N[C@H](CC(N)=O)C(=O)N[C@@H](CC(=O)O)C(=O)N[C@@H]1C(=O)NCC(=O)N[C@@H](CCCN)C(=O)N[C@@H](CC(=O)O)C(=O)N[C@H](C)C(=O)N[C@@H](CC(=O)O)C(=O)NCC(=O)N[C@H](CO)C(=O)N[C@@H]([C@H](C)CC(=O)O)C(=O)N[C@@H](CC(=O)c2ccccc2N)C(=O)O[C@@H]1C
MIC (Bacillus subtilis [1]): 0.2 mg/L (≈ 0.123 µM) | MIC (Bacillus subtilis [2]): 0.9 mg/L (≈ 0.555 µM) | fold change (FC) (Bacillus subtilis [3]): 0.5 | MIC (Bacillus subtilis [4]): 0.2 mg/L (≈ 0.123 µM) | MIC (Bacillus subtilis [5]): 0.2 mg/L (≈ 0.123 µM) | fold change (FC) (Bacillus subtilis [6]): 75 | fold change (FC) (Bacillus subtilis [7]): 2.1 | fold change (FC) (Bacillus subtilis [8]): 1336 | fold change (FC) (Bacillus subtilis [9]): 3.6 | MIC (Bacillus subtilis [10]): 1 mg/L (≈ 0.617 µM) | MIC (Bacillus subtilis [11]): 0.3 mg/L (≈ 0.185 µM) | fold change (FC) (Bacillus subtilis [12]): 283 | fold change (FC) (Bacillus subtilis [13]): 2 | fold change (FC) (Bacillus subtilis [14]): 126 | fold change (FC) (Bacillus subtilis [15]): 7.8 | fold change (FC) (Bacillus subtilis [16]): 2 | fold change (FC) (Bacillus subtilis [17]): 2.5 | MIC (Bacillus subtilis [18]): 1 mg/L (≈ 0.617 µM) | fold change (FC) (Bacillus subtilis [19]): 27 | fold change (FC) (Bacillus subtilis [20]): 26 | fold change (FC) (Bacillus subtilis [21]): 2.3 | fold change (FC) (Bacillus subtilis [22]): 5.3 | fold change (FC) (Bacillus subtilis [23]): 3.3 | MIC (Bacillus subtilis [24]): 1 mg/L (≈ 0.617 µM) | MIC (Bacillus subtilis [25]): 1 mg/L (≈ 0.617 µM) | fold change (FC) (Bacillus subtilis [26]): 0.5 | fold change (FC) (Bacillus subtilis [27]): 14 | fold change (FC) (Bacillus subtilis [28]): 1294 | MIC (Bacillus subtilis [29]): 1 mg/L (≈ 0.617 µM) | fold change (FC) (Bacillus subtilis [30]): 0.5 | fold change (FC) (Bacillus subtilis [31]): 2.1 | MIC (Bacillus subtilis [32]): 0.6 mg/L (≈ 0.37 µM) | fold change (FC) (Bacillus subtilis [33]): 10 | fold change (FC) (Bacillus subtilis [34]): 2.9 | MIC (Bacillus subtilis [35]): 0.7 mg/L (≈ 0.432 µM) | MIC (Bacillus subtilis [36]): 0.9 mg/L (≈ 0.555 µM) | MIC (Bacillus subtilis [37]): 1 mg/L (≈ 0.617 µM) | MIC (Bacillus subtilis [38]): 0.9 mg/L (≈ 0.555 µM) | fold change (FC) (Bacillus subtilis [39]): 3.5 | fold change (FC) (Bacillus subtilis [40]): 3.6 | fold change (FC) (Bacillus subtilis [41]): 574 | fold change (FC) (Bacillus subtilis [42]): 2.1 | fold change (FC) (Bacillus subtilis [43]): 26 | MIC (Bacillus subtilis [44]): 0.4 mg/L (≈ 0.247 µM) | fold change (FC) (Bacillus subtilis [45]): 2.5 | MIC (Bacillus subtilis [46]): 0.7 mg/L (≈ 0.432 µM) | fold change (FC) (Bacillus subtilis [47]): 149 | MIC (Bacillus subtilis [48]): 0.5 mg/L (≈ 0.309 µM) | MIC (Bacillus subtilis [49]): 0.9 mg/L (≈ 0.555 µM) | MIC (Bacillus subtilis [50]): 0.3 mg/L (≈ 0.185 µM)
